Published values from different studies.
Lines come from different studies, so protocols differ.
Cell line: MDA-MB-231
Observed: cell growth or viability

COc1cc(OC)cc([C@H]2C[C@@H](C)OC(=O)c3cc4ccccn4c32)c1 (racemic) — IC50 (resazurin; 72 h): 20.5 µM
FC(F)(F)c1cccc(Nc2ncnc3ccc(Nc4ccccc4)cc23)c1 — IC50 (MTT; 24 h): 15.5 µM
Cc1cc(NS(=O)(=O)c2ccc(NC(=O)COc3ccc(C(C)(C)c4ccccc4)cc3)cc2)nc(C)n1 — IC50 (MTT; 72 h): 38.9 µM
COc1cc([C@H]2C[C@@H](C)OC(=O)c3cc4ccccn4c32)cc(OC)c1OC (racemic) — IC50 (resazurin; 72 h): > 100 µM
COc1ccc(-c2nc3ccccc3[nH]2)cc1O — IC50 (MTT; 48 h): 88.1 µM
CC(=O)O[C@H]1C(=O)[C@@]2(C)[C@H]([C@H](OC(=O)c3ccccc3)[C@]3(O)C[C@H](OC(=O)[C@H](O)[C@@H](NC(=O)c4ccccc4)c4ccccc4)C(C)=C1C3(C)C)[C@]1(OC(C)=O)CO[C@@H]1C[C@@H]2O — IC50 (72 h): 0.0051 µM
COc1ccc(-c2nc(C(=O)Nc3nnc(-c4cc5ccccc5[nH]4)s3)cc3c2[nH]c2ccccc23)cc1 — IC50 (MTT; 72 h): 3.28 µM
CC(C)C(=O)Nc1ccc([N+](=O)[O-])c(C(F)(F)F)c1 — IC50 (CCK-8; 48 h): > 50 µM
CC(=O)O[C@@]12CO[C@@H]1C[C@H](O)[C@@]1(C)C(=O)[C@H](O)C3=C(C)[C@@H](OC(=O)[C@H](O)[C@@H](NC(=O)OC(C)(C)C)c4ccccc4)C[C@@](O)([C@@H](OC(=O)c4ccccc4)[C@H]21)C3(C)C — IC50 (ATP luminescence; 72 h): 0.0022 µM
Cc1ccc2nc(-c3cc(Br)ccc3O)[nH]c2c1 — IC50 (MTT; 48 h): 6.69 µM
CC(C)CCC[C@@H](C)[C@H]1CC[C@H]2[C@@H]3CC=C4C[C@@H](O)CC[C@]4(C)[C@H]3CC[C@]12C — IC50 (resazurin; 72 h): > 30 µM
CCOc1ccc(-c2nc3ccc(C)cc3[nH]2)cc1 — IC50 (MTT; 48 h): 13.2 µM
COc1ccc(Br)cc1/C=C/C(=O)c1ccc(NC(C)=O)cc1 — IC50 (MTT; 72 h): 9.5 µM
C=CCNC1=C2C[C@@H](C)C[C@H](OC)[C@H](O)[C@@H](C)/C=C(\C)[C@H](OC(N)=O)[C@@H](OC)/C=C\C=C(/C)C(=O)NC(=CC1=O)C2=O — IC50 (MTT): 0.338 µM
COc1c(C)c(OC)c2c(c1C)OC(c1ccccc1)CC2=O (centres unmarked) — IC50 (SRB; 72 h): > 50 µM
O=C1C[C@@H](c2ccc(O)cc2)Oc2cc(O)cc(O)c21 — IC50 (MTT; 48 h): 2.98 µM
Oc1ccccc1-c1nc2ccccc2[nH]1 — IC50 (MTT; 48 h): 35.9 µM
Oc1cccc(Nc2ccc3ncnc(Nc4cccc(C(F)(F)F)c4)c3c2)c1 — IC50 (MTT; 24 h): 3.34 µM
C[C@@H]1C[C@H](c2cccc(Cl)c2)c2c(cc3ccccn23)C(=O)O1 (racemic) — IC50 (resazurin; 72 h): 36 µM
FC(F)(F)c1cccc(Nc2ncnc3ccc(-c4ccc(Cl)cc4)cc23)c1 — IC50 (MTT; 24 h): 11.4 µM
COc1ccc(-c2nc3ccccc3[nH]2)cc1OC — IC50 (MTT; 48 h): 50.1 µM
COc1cccc2c1C(=O)c1c(O)c3c(c(O)c1C2=O)C[C@@](O)(C(=O)CO)C[C@@H]3O[C@H]1C[C@H](N)[C@H](O)[C@H](C)O1 — IC50 (MTT; 72 h): 1.48 µM
C[C@@H]1C[C@@H](c2ccc3c(c2)OCO3)c2c(cc3ccccn23)C(=O)O1 (racemic) — IC50 (resazurin; 72 h): 29.4 µM
C=CCn1c(-c2ccc([N+](=O)[O-])cc2)nc2ccccc21 — IC50 (MTT): 43.9 µM
COc1ccnc(Nc2ccc3ncnc(Nc4cccc(C(F)(F)F)c4)c3c2)c1 — IC50 (MTT; 24 h): 6.62 µM
Clc1ccc(Cn2c(-c3ccc(Cl)cc3)nc3ccccc32)cc1 — IC50 (MTT): 7.48 µM
COc1cccc2c1C(=O)c1c(O)c3c(c(O)c1C2=O)C[C@@](O)(C(=O)CO)C[C@@H]3O[C@H]1C[C@H](N)[C@H](O)[C@H](C)O1 — IC50 (MTT): 4.27 µM
Clc1ccc(-c2nc3ccccc3[nH]2)cc1Cl — IC50 (MTT; 48 h): 9.83 µM
CC(=O)OC[C@H]1O[C@@H]([S-])[C@H](OC(C)=O)[C@@H](OC(C)=O)[C@@H]1OC(C)=O.CCP(CC)CC.[Au+] — IC50 (resazurin): 1.58 µM
O=C(Nc1nnc(-c2cc3ccccc3[nH]2)s1)c1cc2c([nH]c3ccccc32)c(-c2ccc(F)cc2)n1 — IC50 (MTT; 72 h): 6.79 µM
COc1nc(SC)nc(OC)c1C(=O)/C=C/[c-]1cccc1.[Fe+2].c1cc[cH-]c1 — IC50 (MTT; 72 h): 9.3 µM
O=C(CSc1nc2ccc(N=Cc3ccc(Sc4nnnn4-c4ccccc4)o3)cc2s1)N1CCOCC1 — IC50 (MTT; 48 h): 21 µM
Cc1nc(Nc2ncc(C(=O)Nc3c(C)cccc3Cl)s2)cc(N2CCN(CCO)CC2)n1 — IC50 (MTT; 48 h): 19.4 µM
COc1ccc(-c2ccc3ncnc(Nc4cccc(C(F)(F)F)c4)c3c2)cc1 — IC50 (MTT; 24 h): 6.39 µM
CC(=O)Nc1nc(C)c(-c2csc(Nc3ccccc3)n2)s1 — IC50 (MTT; 48 h): 12.2 µM
